The term Kd denotes the free concentration of one partner at which half of the binding sites on the other are occupied at equilibrium, for simple one-to-one binding. A higher Kd goes with a looser complex.

“Also recorded” adds a separate entry of the source. Where no end group is shown, it is not given here.

Series [1] relates to Recombinant CD44v3–v10 protein. The series can be described thus: Competitive inhibition ELISA on recombinant CD44v3–v10 protein. It counts as binding, human. As to conditions: in words; CD44v3–v10 protein 1 µg/well; various peptide concentrations; n = 3. The procedure, abridged:
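Plates were coated with recombinant CD44v3–v10 protein (1 µg/well) and preincubated with candidate or control peptide at various concentrations. Candidate phage binding was then read by phage ELISA: goat anti-M13 (1:200), HRP secondary (1:5,000), TMB, OD450. Inhibition = 100% – 100%×(ODt – ODb)/(ODi – ODb), where ODb is wells lacking anti-M13 antibody.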
In general terms: ELISA stands for enzyme-linked immunosorbent assay.

The test system of series [2] is CD44v3–v10 over expressed HEK-293 cells. The series is classed as binding, human. The following applies: in words; 1×10^10 pfu/well, 37 °C, 1 h. In outline:
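HEK-293 cells were transfected with a CD44v3–v10 plasmid or an empty plasmid, and assayed 48 h later. Candidate or unrelated phages (1×10^10 pfu/well) were bound for 1 h at 37 °C, then washed six times. Detection used goat anti-M13 (1:200), HRP secondary (1:5,000) and TMB, read at OD450. Selectivity = (ODpv – ODbv)/(ODpc – ODbc), with backgrounds from cells without phage. Triplicate, mean ± SD.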

Series [3] has as its system excised tumor and organs (liver, stomach, kidney, lung, heart) of SGC-7901 xenograft mice. The series can be described thus: Biodistribution: fluorescence imaging of excised tumor and organs. The series is classed as in vivo, BALB/c-nu/nu mice. The following applies: FITC labeled, 1 µg/g, i.v., 3 h after injection.
In series [4] the test system is SGC-7901 subcutaneous GC xenograft. Nature of the series: In vivo fluorescence imaging of SGC-7901 xenograft models. Further details: species or system BALB/c-nu/nu mice. As to conditions: FITC labeled, 1 µg/g body weight, tail vein. The procedure, abridged:
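Male BALB/c nude mice (4–5 weeks, 20–25 g) received 5×10^6 SGC-7901 cells subcutaneously in the axilla, and tumours grew about 3 weeks to 1 cm3. Mice were randomised to two groups of ten. Each group received FITC-peptide probe or FITC-scrambled peptide, 1 µg/g via the tail vein. Under isoflurane, five mice per group were imaged every half hour until the probe was excreted. Signal was expressed as (p/sec/cm2/sr)/(µW/cm2), mean ± SE.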

In series [5] the target is CD44v3–v10 protein (Homo sapiens, UniProt P16070). The series can be described thus: Binding affinity to CD44v3–v10 protein. The procedure, abridged: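 Biotin-labelled peptide at a range of concentrations was incubated with immobilised recombinant CD44v3–v10 protein, with BSA as the comparison surface. Bound peptide was read as OD values, as in the competitive ELISA. Kd came from fitted binding curves and Scatchard plots. A scrambled peptide was the control. Each point was measured three times, mean ± SD.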
CD44v3–v10 protein, sequence (P16070 21-699 isoform P16070-4 limits assumed): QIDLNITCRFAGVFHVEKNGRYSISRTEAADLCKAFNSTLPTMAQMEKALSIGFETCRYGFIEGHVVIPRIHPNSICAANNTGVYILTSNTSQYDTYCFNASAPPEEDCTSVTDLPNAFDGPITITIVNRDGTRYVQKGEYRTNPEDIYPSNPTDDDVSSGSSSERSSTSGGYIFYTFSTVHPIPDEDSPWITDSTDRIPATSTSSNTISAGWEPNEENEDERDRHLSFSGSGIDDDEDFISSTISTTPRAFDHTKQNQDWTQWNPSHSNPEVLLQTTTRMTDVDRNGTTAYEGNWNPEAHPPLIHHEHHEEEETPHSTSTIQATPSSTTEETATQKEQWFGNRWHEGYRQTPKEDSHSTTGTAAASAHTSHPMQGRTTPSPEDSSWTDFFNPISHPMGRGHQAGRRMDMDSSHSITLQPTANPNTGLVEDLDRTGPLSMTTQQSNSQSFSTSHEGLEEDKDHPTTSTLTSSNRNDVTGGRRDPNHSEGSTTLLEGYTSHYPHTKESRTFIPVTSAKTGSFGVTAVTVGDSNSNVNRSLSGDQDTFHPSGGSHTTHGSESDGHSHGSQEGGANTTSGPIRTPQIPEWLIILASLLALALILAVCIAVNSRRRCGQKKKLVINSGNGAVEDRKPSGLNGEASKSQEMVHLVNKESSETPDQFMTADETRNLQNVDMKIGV

Series [6] deals with HEK-293 cells transfected with empty plasmids. Nature of the series: Immunofluorescence staining of HEK-293 cells transfected with empty plasmid. As to conditions: 5 µM rhodamine B-labeled peptide; GFP reporter. The series is classed as cell-based, human. In outline:
(§1)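 HEK-293 cells were grown in DMEM with 10% FBS and transfected 48 h beforehand with a GFP-reporter CD44v3–v10 plasmid or an empty plasmid. Cells were fixed in 4% paraformaldehyde and blocked in 3% BSA. They were then stained with 5 µM rhodamine B-labelled peptide, with scrambled peptide as control. Nuclei were stained with DAPI, and cells were imaged by fluorescence microscopy at ×400.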

The subject of series [7] is SGC-7901 cells. Nature of the series: Immunofluorescence staining of SGC-7901 cells. It counts as cell-based. As to conditions: 5 µM FITC-labeled peptide, 37 °C, 10 min, co-stained with anti-CD44v6 antibody. The procedure, abridged:
(§2)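 Gastric cancer cells were grown in RPMI 1640 with 10% FBS and seeded on coverslips overnight. They were fixed in 4% paraformaldehyde and blocked in 3% BSA. Cells were labelled with monoclonal anti-CD44v6 (1:500, 1 h) and a Cy3 secondary, then with 5 µM FITC-peptide at 37 °C for 10 min. Nuclei were stained with DAPI; imaging was by fluorescence microscopy at ×400.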

The test system of series [8] is MKN-45 cells. The series can be described thus: Immunofluorescence staining of MKN-45 cells. As to conditions: 5 µM FITC-labeled peptide, 37 °C, 10 min, co-stained with anti-CD44v6 antibody. It counts as cell-based. In outline: as §2
Series [9] concerns MKN-28 cells. Nature of the series: Immunofluorescence staining of MKN-28 cells. It counts as cell-based. As to conditions: 5 µM FITC-labeled peptide, 37 °C, 10 min, co-stained with anti-CD44v6 antibody. In outline:
as §2

Series [10] concerns CD44v3–v10 over expressed HEK-293 cells. Nature of the series: Immunofluorescence staining of CD44v3–v10 over expressed HEK-293 cells. The following applies: 5 µM rhodamine B-labeled peptide; GFP reporter. It counts as cell-based, human. In outline: as §1

As for THMPSDPGMNLL, the “Inhibition of candidate phage binding by displayed peptide” value in series [1] was “dose-dependent manner”.

THMPSDPGMNLL [C1]: the “Binding activity / affinity / selectivity ranking in phage ELISA” value in series [2] was “highest binding activity and frequency; also recorded: considerable affinity”.

Consider ELTVMGYYPGMS [C3], for which the “Binding activity / affinity / selectivity ranking in phage ELISA” value in series [2] was “highest binding activity and frequency; also recorded: second highest selectivity; also recorded: highest affinity”.

Consider ELTVMGYYPGMS [ELT, ELTVMGYYPGMS], for which the “Distribution in liver and kidney” value in series [3] is “distributed in liver and kidney”. Further, in series [4] (4 h), the “Elimination (fluorescence signal four hours after injection)” value is reported as “nearly undetectable”. The “Time of top fluorescent intensity in tumor” value in series [4] (n = 5) is reported as 3 h. The sequence also returned a Kd in [5] of 0.611 µM.

Regarding EHDNTGMLYSVD [control peptide], the “Fluorescent staining of HEK-293 transfected with empty plasmid” value in series [6] is recorded as “only background staining”. For the same sequence, the “Fluorescent staining of SGC-7901” value in series [7] is on record as “only background staining”. Further, the “Distribution in liver and kidney” value in [3] was “distributed in liver and kidney”. Also, the “Strong fluorescence on excised tumor tissue (mice positive/total)” value in series [3] (five mice per group) is reported as “not control group”. The “Fluorescent staining of MKN-45” value in series [8] is “only background staining”. Moreover, the “Fluorescent staining of MKN-28” value in series [9] is on record as “only background staining”. Further, the “Fluorescent staining of CD44v3–v10 over expressed HEK-293” value in series [10] is “only background staining”.
